# Screening data as filed in PubChem BioAssay.
# Sampled rows, rich in hits. Any-hit rate of the full collection: about 1.9%.
# XiGFP reactiv = activators of X-chromosome reactivation in mouse fibroblasts. XiGFP mouse fibroblasts, % GFP-positive cells imaging, 3 d; cells co-treated with 5-aza-dC sensitizer; scaled so ellipticine positive control = 100%. activation, % at 7.58 µM. 0.055% of 360,000 active;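 active = mean normalized replicate activation at least 10% and every replicate at or above 10%; inconclusive = only one of the two criteria met; inactive = mean below 10% and not all replicates reach 10%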;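 also: 0% = median of on-plate neutral control wells and 100% = ellipticine 6 µM median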
#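 assay system = SV40-immortalized XiGFP fibroblast cells, line 68-5-11 | buffer or medium = DMEM plus 5-aza-dC sensitizer | doses = single-point pinned compound dosing | times = 3-day compound exposure, then 15 min fixation at room temperature | benchmarks = positive control ellipticine, 6 µM final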
# Cneo AK release = Cryptococcus neoformans lysis via adenylate kinase release; C. neoformans lysis, adenylate kinase release luminescence, 4 h; normalised: neutral wells 0, clomiphene wells 100; lysis activity, % at 15 µM; 0.2% of 360,000 active; AID 651654;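 active = mean lysis activity across replicates of at least 80%, whatever share of replicates individually reach that level; inactive = mean lysis activity below 80%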
#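 Signal: Adenylate kinase release luminescence | Assay system: Log-phase Cryptococcus neoformans yeast cells | Input: Cells at 5 × 10^6 per mL | Buffer or medium: Fresh YPD growth medium | Compound: Single dose | Schedule: Static 4 h at 37 °C with compound, 1 h detection | Controls: Clomiphene | Read-out: Luminescence rise reflecting yeast cell lysis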
# FN deposit inh = fibronectin deposition inhibition; AH1F fibroblasts, Alexa488-fibronectin deposition fluorescence, overnight; inhibition, % at 12.6 µM; 0.086% of 350,000 active; AID 743247;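 active = mean inhibition across replicates of 30% or more, regardless of how many single replicates reach that level; inconclusive = mean under 30% yet at least half of replicates reach 30%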;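 also: positive control wells lacked labelled fibronectin entirely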
#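 Assay system: AH1F fibroblasts assembling fluorescent fibronectin matrix; Amount: 10000 AH1F cells per well; Buffer or medium: DMEM, 2% serum; Probe or stimulus: Alexa488-fibronectin, 24 nM final in well; Doses: single compound dose, delivered by pin transfer; Incubation: 1 h adhesion, overnight exposure; Measured by: fluorescence 485/525 nm; Read-out: fibronectin deposition inhibition.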
# PGC1a acetyl inh = lowers PGC1a acetylation signal in U2OS cells; AlphaScreen anti-acetyl-lysine; with virally co-expressed GCN5 acetyltransferase; inhibition, % at 15.6 µM; 0.17% of 350,000 active; AID 651687;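 active = every replicate shows inhibition of at least 40%; inconclusive = mean inhibition at least 40% but some replicate below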;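 also: 0% = neutral control wells and 100% = positive control wells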
# F508del corr = correctors of CFTR F508del function in bronchial epithelial cells. CFBE cells, YFP halide quenching; stimulated with forskolin plus potentiator P3; % fluorescence drop versus neutral controls. activity (quench increase), % at 7.58 µM. 0.36% of 350,000 active. AID 720511;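 active = mean added fluorescence quench of at least 8% versus neutral control, with both replicates also reaching 8%; inconclusive = only one of the mean or replicate conditions met; inactive = mean below 8% and not both replicates reaching 8%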;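 also: cells transiently co-express mutant CFTR-F508del with the halide-sensitive YFP; corrector assay measuring rescue of mutant channel to the surface after 24 h compound exposure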
# DENV2 CPE = DENV2-induced cell death inhibition | CPE inhibition, % at 9.99 µM | 1.7% of 350,000 active | AID 651640 | DENV2-infected cells, cytopathic effect rescue, plate reader; in the data active = CPE inhibition above about 20%, passing the limit was not always enough; inconclusive = no clear call, values can overlap the other calls; tested in BHK-21 cells;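 also: 0% = median of neutral control wells and 100% = median of positive control wells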
# The depositor's hits bear a star; u = inconclusive; x = no result given; ! = not active in a repeat.
SMILES,XiGFP reactiv,Cneo AK release,FN deposit inh,PGC1a acetyl inh,F508del corr,DENV2 CPE
CO[C@H]1CN(C)C(=O)c2cc(NC(=O)Nc3ccccc3)ccc2OC[C@@H](C)NC[C@@H]1C,0.0,-8.2,10.0,x,x,25.7*
COC(=O)/C(=C\Nc1cccc(Cl)c1C)c1ncc(C(F)(F)F)cc1Cl,x,x,x,41.3*,x,x
COc1ccc(NC(=O)Nc2ccc3c(c2)C(=O)N([C@@H](C)CO)C[C@@H](C)[C@H](CN(C)S(=O)(=O)c2ccc(OC)cc2)O3)cc1,0.1,-1.0,x,-6.1,-0.9,27.8*
O=C(C1CCC1)N1CC2(C1)[C@H](c1ccccc1)[C@@H](CO)N2CCC(F)(F)F,0.2,x,-0.5,x,2.5,8.6
C[C@@H]1CN([C@H](C)CO)C(=O)Cc2cc(NC(=O)Nc3ccccc3)ccc2O[C@H]1CN(C)S(=O)(=O)c1cn(C)cn1,-0.9,1.3,x,-3.0,-2.5,61.7*
C[C@H](CO)N1C[C@H](C)[C@H](CN(C)C(=O)Cc2ccccc2)OCCCC[C@H](C)Oc2ccc(NC(=O)NC3CCCCC3)cc2C1=O,-0.7,-11.7,x,-2.8,-1.5,9.3
COc1ccc2c3c(n(C)c2c1)[C@H](CO)N(Cc1ccccc1F)CC31CCN(C(C)=O)CC1,0.4,x,x,-2.2,0.3,93.3*
C[C@H]1CN([C@@H](C)CO)C(=O)c2cc(N(C)C)ccc2O[C@@H]1CN(C)S(=O)(=O)c1cccs1,0.8,-1.6,-23.4,6.0,0.4,7.1
C[C@@H]1CN([C@@H](C)CO)C(=O)Cc2cc(NC(=O)C3CC3)ccc2O[C@@H]1CN(C)Cc1ccc(-c2ccccc2)cc1,0.0,2.9,x,-6.4,2.7,31.3*
C[C@H]1CN([C@@H](C)CO)C(=O)CCCn2nncc2CO[C@H]1CN(C)S(=O)(=O)c1ccc(Oc2ccccc2)cc1,0.2,0.9,-0.3,36.8,0.0,29.6*!
CCN(c1ccccc1)S(=O)(=O)c1ccc(C(=O)N2CCN(c3ccccc3F)CC2)cc1,0.0,0.5,-2.8,x,-0.7,52.7*
CO[C@H]1CN(C)C(=O)c2cc(NC(C)=O)ccc2OC[C@H](C)N(Cc2nccs2)C[C@@H]1C,-0.1,-4.4,-7.8,7.1,1.5,32.1*
O=C(NC1CCCC1)c1nc(-c2c(F)cccc2F)oc1-c1ccccc1,-0.1,x,4.7,x,2.0,21.7*
OCC1OC(n2cnc3c(SCc4ccccc4)ncnc32)C(O)C1O (stereo not drawn),0.0,x,18.0,-4.2,6.5,75.2*
C[C@@H]1CN([C@H](C)CO)C(=O)c2cccc(NC(=O)C3CCOCC3)c2O[C@H]1CN(C)Cc1ccc(-c2ccccc2)cc1,0.1,-2.5,x,13.3,-1.7,u
Cc1cc(O)c(N=Nc2ccc(C(=O)O)cc2)cc1C,0.0,-0.4,-9.4,50.1*,-5.1,-0.3
COc1cc(NC(=O)[C@@H](Cc2ccccc2)NC(=O)[C@H]2O[C@@H](n3ccc(N)nc3=O)[C@H](O)[C@@H]2O)cc(OC)c1OC,0.0,x,-0.2,x,-0.6,u
C[C@H]1CN([C@@H](C)CO)C(=O)c2cc(NC(=O)Nc3ccc(C(F)(F)F)cc3)ccc2O[C@@H]1CN(C)C(=O)NC1CCCCC1,-0.2,0.0,x,8.2,1.5,-1.2
Cc1ccc(S(=O)(=O)Nc2ccc3c(c2)C(=O)N([C@@H](C)CO)C[C@@H](C)[C@H](CN(C)S(=O)(=O)c2c(C)noc2C)OCCCC[C@H](C)O3)cc1,0.2,1.6,-4.8,0.1,-4.1,-15.2
COc1ccc(NS(=O)(=O)c2ccc3c(c2)[C@H]2C=CC[C@H]2[C@@H](c2ccc(C(=O)O)cc2)N3)cc1,0.0,-0.4,2.2,x,-3.3,1.5
CCOC(=O)c1cc([N+](=O)[O-])sc1NC(=O)c1ccc(S(=O)(=O)N2CC3(C)CC2CC(C)(C)C3)cc1 (stereo not drawn),0.0,x,-4.0,-5.8,-0.7,30.1*
Cc1noc(C)c1S(=O)(=O)Nc1cccc2c1O[C@@H](CN(C)C(=O)NC(C)C)[C@@H](C)CN([C@@H](C)CO)C2=O,0.0,2.7,-7.7,4.7,1.8,-5.9
CCCC#Cc1cnc2c(c1)C(=O)N([C@@H](C)CO)C[C@@H](C)[C@@H](CN(C)C(=O)CCN1CCCCC1)O2,-1.0,-3.4,10.1,5.2,-0.1,-5.7
C[C@@H]1CCCCO[C@H](CN(C)S(=O)(=O)c2ccc(Cl)cc2)[C@@H](C)CN([C@H](C)CO)C(=O)c2cc(NC(=O)Nc3ccc(F)cc3)ccc2O1,-0.1,-5.9,-8.1,9.9,0.8,8.4
CO[C@H]1CN(C)C(=O)c2cc(NC(=O)Nc3ccccc3F)ccc2OC[C@@H](C)N(Cc2ccccc2C(=O)O)C[C@@H]1C,0.3,0.4,2.8,8.8,2.3,-1.0
SMILES,XiGFP reactiv,Cneo AK release,FN deposit inh,PGC1a acetyl inh,F508del corr,DENV2 CPE
C[C@H]1CN([C@@H](C)CO)C(=O)c2c(c3ccccc3n2C)-c2ccccc2CO[C@H]1CN(C)Cc1cccc2c1OCCCO2,0.4,x,1.0,5.2,2.5,-1.0
CO[C@@H]1CN(C)C(=O)c2ccc(NC(=O)c3cccc(F)c3)cc2OC[C@H](C)N(C)C[C@H]1C,0.4,-0.4,4.0,-11.2,-2.5,37.0*
CCOC(=O)C1CN(S(=O)(=O)c2ccccc2)c2cc(S(=O)(=O)CC)ccc2O1 (stereo not drawn),x,-0.9,-3.6,49.7*,x,x
CCCN(C)C[C@H]1Oc2ncc(C#CC3(O)CCCC3)cc2C(=O)N([C@@H](C)CO)C[C@H]1C,0.5,-4.8,-9.3,-6.0,0.1,9.1
CCCCCCCC(=O)Nc1cc(C(=O)NCc2ccc(C)cc2)ccc1N1CCC2(CC1)CC(c1ccccc1)=NO2,0.0,-0.2,-3.6,-3.3,2.8,27.3*
CO[C@H]1CN(C)C(=O)c2ccc(NS(=O)(=O)c3ccc(-c4ccccc4)cc3)cc2OC[C@@H](C)NC[C@@H]1C,2.4,x,5.6,-5.7,-3.0,29.2*
CCC(=O)N[C@H]1CC[C@@H](CC(=O)NCc2ccc(OC)cc2)O[C@H]1CO,0.0,-0.8,x,-6.5,2.7,-2.8
COc1ccc2c3c([nH]c2c1)[C@@H](CO)N(C(=O)Nc1ccc(F)cc1)CC31CN(CC2CC2)C1,0.2,x,x,x,x,x
